Key:
A549 = assay: Cytotoxicity against human A549 cells by sulforhodamine B dye-staining method; type: functional, cell-based
In short: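 Human lung cancer A549 cells were stained with sulforhodamine B dye, and the IC50 was reported as the cytotoxicity value.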

P388 = assay: Cytotoxicity against mouse P388 cells by microculture tetrazolium-formazan method; type: functional, cell-based
In short: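 Murine P388 leukemia cells were assayed by the microculture tetrazolium–formazan method, and the IC50 was reported as the cytotoxicity value.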

| Structure (SMILES) | IC50 (A549) [µmol] | IC50 (P388) [µmol] |
| --- | --- | --- |
| O=C1c2cccc3cccc(c23)N1CCNCCN1C(=O)c2cccc3cccc1c23 | 29.5 | 13.8 |
| CN(C)CCCN1C(=O)c2cccc3cccc1c23 | 22.9 | 7.76 |
| CN(C)CCN1C(=O)c2cccc3cccc1c23 | 300 | 79.4 |
| CN(C)CCNCCN1C(=O)c2cccc3cccc1c23 | 0.489 | 1.69 |
| O=C1c2ccc([N+](=O)[O-])c3cccc(c23)N1CCCl | 52.5 | 17.8 |
